Experimental data as given in ChEMBL document CHEMBL1126653, “Structure-function studies of amphiphilic antibacterial peptides” (1993).
Values after ≈ are worked out from the molar mass of the structure shown. Peptide text beside a SMILES is read from it.

Columns and labels:
Escherichia coli = test: Compound tested for in vitro susceptibility against ATCC strain 25922 of Escherichia coli; type: functional; settings: ATCC25922
Procedure, shortened: (§1)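 Microbroth dilution in Tryptic Soy Broth; inoculum 5×10^5 CFU/mL; plates incubated at 37 °C for 18-20 h; value reported as minimal inhibitory concentration (µg/mL).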

Staphylococcus aureus [1] = test: Compound tested for in vitro susceptibility against ATCC strain 29213 of Staphylococcus aureus; type: functional; procedure, shortened: as §1
Pseudomonas aeruginosa [2] = test: Compound tested for in vitro susceptibility against ATCC strain 27853 of Pseudomonas aeruginosa; type: functional; settings: ATCC 27853; procedure, shortened: as §1
Staphylococcus aureus [3] = test: Compound tested for the activity against Staphylococcus aureus strain 8; type: functional; procedure, shortened: as §1
Pseudomonas aeruginosa [4] = test: Compound tested for the antimicrobial activity against Pseudomonas aeruginosa strain 8; type: functional; procedure, shortened: as §1
[5] = Hemolytic activity towards human erythrocytes is evaluated for magainin 2 at peptide concentration of 50 µg/mL; type: functional
Procedure, shortened: (§2)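 Washed human erythrocytes from healthy volunteers (3 mL packed cells, PBS pH 7.4 washes, diluted to 20 mL) exposed to peptide in PBS at 25-200 µg/mL, 30 min at 37 °C; supernatant absorbance at 576 nm after centrifugation; 0.1% Triton X-100 taken as 100% hemolysis; duplicates.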

[6] = Hemolytic activity towards human erythrocytes is evaluated for magainin 2 at peptide concentration of 100 µg/mL; type: functional; procedure, shortened: as §2
Pseudomonas aeruginosa [7] = test: Compound tested for the antimicrobial activity against Pseudomonas aeruginosa strain 9; type: functional; procedure, shortened: as §1
Pseudomonas aeruginosa [8] = test: Compound tested for the antimicrobial activity against Pseudomonas aeruginosa strain 2; type: functional; procedure, shortened: as §1
Pseudomonas aeruginosa [9] = test: Compound tested for the antimicrobial activity against Pseudomonas aeruginosa strain 11; type: functional; procedure, shortened: as §1
Staphylococcus aureus [10] = test: Compound tested for the activity against Staphylococcus aureus strain 4; type: functional; procedure, shortened: as §1
Enterobacter cloacae [11] = test: Compound tested for the antimicrobial activity against Enterobacter cloacae ROS; type: functional
Procedure, shortened: (§3)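 MIC by microbroth dilution in Tryptic Soy Broth; inoculum 5×10^5 CFU/mL; plates incubated 18-20 h at 37 °C; assay pH approximately 7.4.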

Pseudomonas aeruginosa [12] = test: Compound tested for the antimicrobial activity against Pseudomonas aeruginosa strain 3; type: functional; procedure, shortened: as §1
Staphylococcus aureus [13] = test: Compound tested for the activity against Staphylococcus aureus strain 9; type: functional; procedure, shortened: as §1
[14] = test system: Salmonella enterica subsp. enterica serovar Anatum; test: Compound tested for the antimicrobial activity against S. a natum; type: functional, salmoneila onotum; procedure, shortened: as §1
Shigella flexneri = test: Compound tested for the antimicrobial activity against Shigella flexneri; type: functional; procedure, shortened: as §3
Staphylococcus aureus [15] = test: Compound tested for the activity against Staphylococcus aureus strain ATCC 28953; type: functional; procedure, shortened: as §1
Pseudomonas aeruginosa [16] = test: Compound tested for the antimicrobial activity against Pseudomonas aeruginosa strain ATCC 25916; type: functional; procedure, shortened: as §1
Staphylococcus aureus [17] = test: Compound tested for the activity against Staphylococcus aureus strain 5; type: functional; procedure, shortened: as §1
Staphylococcus aureus [18] = test: Compound tested for the activity against Staphylococcus aureus strain 3; type: functional; procedure, shortened: as §1
Pseudomonas aeruginosa [19] = test: Compound tested for the antimicrobial activity against Pseudomonas aeruginosa strain 7; type: functional; procedure, shortened: as §1
Pseudomonas aeruginosa [20] = test: Compound tested for the antimicrobial activity against Pseudomonas aeruginosa strain 6; type: functional; procedure, shortened: as §1
Staphylococcus aureus [21] = test: Compound tested for the activity against Staphylococcus aureus strain 1; type: functional; procedure, shortened: as §1
Staphylococcus aureus [22] = test: Compound tested for the activity against Staphylococcus aureus strain 11; type: functional; procedure, shortened: as §1
Pseudomonas aeruginosa [23] = test: Compound tested for the antimicrobial activity against Pseudomonas aeruginosa strain 4; type: functional; procedure, shortened: as §1
Staphylococcus aureus [24] = test: Compound tested for the activity against Staphylococcus aureus strain 6; type: functional; procedure, shortened: as §1
[25] = Hemolytic activity towards human erythrocytes is evaluated for magainin 2 at peptide concentration of 25 ug/mL; type: functional; procedure, shortened: as §2
[26] = test system: Acinetobacter calcoaceticus subsp. anitratus; test: Compound tested for the antimicrobial activity against Acinetobacter anitratus; type: functional, aeinetobacter anitrotap; procedure, shortened: as §3
Staphylococcus aureus [27] = test: Compound tested for the activity against Staphylococcus aureus strain 7; type: functional; procedure, shortened: as §1
[28] = Hemolytic activity towards human erythrocytes is evaluated for magainin 2 at peptide concentration of 200 µg/mL; type: functional; procedure, shortened: as §2
Pseudomonas aeruginosa [29] = test: Compound tested for the antimicrobial activity against Pseudomonas aeruginosa strain 1; type: functional; procedure, shortened: as §1
Pseudomonas aeruginosa [30] = test: Compound tested for the antimicrobial activity against Pseudomonas aeruginosa strain 10; type: functional; procedure, shortened: as §1
Proteus mirabilis = test: Compound tested for the antimicrobial activity against Proteus mirabilis; type: functional; procedure, shortened: as §1
Staphylococcus aureus [31] = test: Compound tested for the activity against Staphylococcus aureus strain 2; type: functional; procedure, shortened: as §1
Klebsiella pneumoniae = test: Compound tested for the antimicrobial activity against Klebsiella pneumoniae; type: functional; procedure, shortened: as §3
Staphylococcus aureus [32] = test: Compound tested for the activity against Staphylococcus aureus strain 10; type: functional; procedure, shortened: as §1
Enterobacter cloacae [33] = test: Compound tested for the antimicrobial activity against Enterobacter cloacae; type: functional; procedure, shortened: as §1
Pseudomonas aeruginosa [34] = test: Compound tested for the antimicrobial activity against Pseudomonas aeruginosa strain 5; type: functional; procedure, shortened: as §1

SMILES | MIC (Escherichia coli) | MIC (Staphylococcus aureus [1]) | MIC (Pseudomonas aeruginosa [2]) | MIC (Staphylococcus aureus [3]) | MIC (Pseudomonas aeruginosa [4]) | Hemolysis [5] | Hemolysis [6] | MIC (Pseudomonas aeruginosa [7]) | MIC (Pseudomonas aeruginosa [8]) | MIC (Pseudomonas aeruginosa [9]) | MIC (Staphylococcus aureus [10]) | MIC (Enterobacter cloacae [11]) | MIC (Pseudomonas aeruginosa [12]) | MIC (Staphylococcus aureus [13]) | MIC [14] | MIC (Shigella flexneri) | MIC (Staphylococcus aureus [15]) | MIC (Pseudomonas aeruginosa [16]) | Hemolysis [25] | Hemolysis [28] | further results
CC(C)C[C@H](NC(=O)[C@H](C)NC(=O)[C@H](CCCCN)NC(=O)[C@H](C)NC(=O)[C@H](CC(C)C)NC(=O)[C@H](CCCCN)NC(=O)[C@H](C)NC(=O)[C@H](CC(C)C)NC(=O)[C@H](CCCCN)NC(=O)[C@H](CCCCN)NC(=O)[C@H](C)NC(=O)[C@H](CC(C)C)NC(=O)[C@H](CCCCN)NC(=O)[C@H](CCCCN)NC(=O)[C@H](C)NC(=O)[C@H](CC(C)C)NC(=O)[C@@H](N)CCCCN)C(=O)O (H-KLAKKLAKKLAKLAKAL-OH) | 25 µg/mL (≈ 13.6 µM) | 200 µg/mL (≈ 109 µM) | 50 µg/mL (≈ 27.2 µM) | – | – | – | – | – | – | – | – | – | – | – | – | – | – | – | – | – | –
CC(C)C[C@H](NC(=O)[C@H](CCCCN)NC(=O)[C@H](CC(C)C)NC(=O)[C@H](Cc1ccccc1)NC(=O)[C@H](CCCCN)NC(=O)[C@H](CCCCN)NC(=O)[C@H](C)NC(=O)[C@H](Cc1ccccc1)NC(=O)[C@H](CCCCN)NC(=O)[C@H](CCCCN)NC(=O)[C@H](Cc1ccccc1)NC(=O)[C@H](CC(C)C)NC(=O)[C@@H](N)CCCCN)C(=O)N[C@@H](Cc1ccccc1)C(=O)N[C@@H](CCCCN)C(=O)N[C@@H](C)C(=O)N[C@@H](Cc1c[nH]c2ccccc12)C(=O)O (H-KLFKKFAKKFLKLFKAW-OH) | 6.25 µg/mL (≈ 2.88 µM) | – | 12.5 µg/mL (≈ 5.76 µM) | 25 µg/mL (≈ 11.5 µM) | 12.5 µg/mL (≈ 5.76 µM) | 15% | 26% | > 100 µg/mL | 12.5 µg/mL (≈ 5.76 µM) | 25 µg/mL (≈ 11.5 µM) | 25 µg/mL (≈ 11.5 µM) | 12.5 µg/mL (≈ 5.76 µM) | 6.25 µg/mL (≈ 2.88 µM) | 50 µg/mL (≈ 23 µM) | 12.5 µg/mL (≈ 5.76 µM) | 3.12 µg/mL (≈ 1.44 µM) | 25 µg/mL (≈ 11.5 µM) | 3.12 µg/mL (≈ 1.44 µM) | 5% | 40% | MIC (Staphylococcus aureus [17]): 50 µg/mL (≈ 23 µM); MIC (Staphylococcus aureus [18]): 25 µg/mL (≈ 11.5 µM); MIC (Pseudomonas aeruginosa [19]): 6.25 µg/mL (≈ 2.88 µM); MIC (Pseudomonas aeruginosa [20]): 25 µg/mL (≈ 11.5 µM); MIC (Staphylococcus aureus [21]): 3.12 µg/mL (≈ 1.44 µM); MIC (Staphylococcus aureus [22]): 25 µg/mL (≈ 11.5 µM); MIC (Pseudomonas aeruginosa [23]): 12.5 µg/mL (≈ 5.76 µM); MIC (Staphylococcus aureus [24]): 25 µg/mL (≈ 11.5 µM); MIC [26]: 6.25 µg/mL (≈ 2.88 µM); MIC (Staphylococcus aureus [27]): 25 µg/mL (≈ 11.5 µM); MIC (Pseudomonas aeruginosa [29]): 6.25 µg/mL (≈ 2.88 µM); MIC (Pseudomonas aeruginosa [30]): 50 µg/mL (≈ 23 µM); MIC (Proteus mirabilis): > 100 µg/mL; MIC (Staphylococcus aureus [31]): 25 µg/mL (≈ 11.5 µM); MIC (Klebsiella pneumoniae): 12.5 µg/mL (≈ 5.76 µM); MIC (Staphylococcus aureus [32]): 25 µg/mL (≈ 11.5 µM); MIC (Enterobacter cloacae [33]): 6.25 µg/mL (≈ 2.88 µM); MIC (Pseudomonas aeruginosa [34]): 12.5 µg/mL (≈ 5.76 µM)
CC(C)C[C@H](NC(=O)[C@H](CCCCN)NC(=O)[C@H](CC(C)C)NC(=O)[C@H](Cc1c[nH]c2ccccc12)NC(=O)[C@H](CCCCN)NC(=O)[C@H](CCCCN)NC(=O)[C@H](C)NC(=O)[C@H](Cc1c[nH]c2ccccc12)NC(=O)[C@H](CCCCN)NC(=O)[C@H](CCCCN)NC(=O)[C@H](Cc1c[nH]c2ccccc12)NC(=O)[C@H](CC(C)C)NC(=O)[C@@H](N)CCCCN)C(=O)N[C@@H](Cc1c[nH]c2ccccc12)C(=O)N[C@@H](CCCCN)C(=O)N[C@@H](C)C(=O)N[C@@H](Cc1c[nH]c2ccccc12)C(=O)O (H-KLWKKWAKKWLKLWKAW-OH) | 6.25 µg/mL (≈ 2.68 µM) | 50 µg/mL (≈ 21.5 µM) | 3.12 µg/mL (≈ 1.34 µM) | 25 µg/mL (≈ 10.7 µM) | 12.5 µg/mL (≈ 5.37 µM) | 18% | 31% | > 100 µg/mL | 3.12 µg/mL (≈ 1.34 µM) | > 100 µg/mL | 12.5 µg/mL (≈ 5.37 µM) | 25 µg/mL (≈ 10.7 µM) | 12.5 µg/mL (≈ 5.37 µM) | 25 µg/mL (≈ 10.7 µM) | 12.5 µg/mL (≈ 5.37 µM) | 3.12 µg/mL (≈ 1.34 µM) | 25 µg/mL (≈ 10.7 µM) | 3.12 µg/mL (≈ 1.34 µM) | 10% | 55% | MIC (Staphylococcus aureus [17]): 12.5 µg/mL (≈ 5.37 µM); MIC (Staphylococcus aureus [18]): 25 µg/mL (≈ 10.7 µM); MIC (Pseudomonas aeruginosa [19]): 12.5 µg/mL (≈ 5.37 µM); MIC (Pseudomonas aeruginosa [20]): > 100 µg/mL; MIC (Staphylococcus aureus [21]): 12.5 µg/mL (≈ 5.37 µM); MIC (Staphylococcus aureus [22]): 25 µg/mL (≈ 10.7 µM); MIC (Pseudomonas aeruginosa [23]): 12.5 µg/mL (≈ 5.37 µM); MIC (Staphylococcus aureus [24]): 12.5 µg/mL (≈ 5.37 µM); MIC [26]: 3.12 µg/mL (≈ 1.34 µM); MIC (Staphylococcus aureus [27]): 25 µg/mL (≈ 10.7 µM); MIC (Pseudomonas aeruginosa [29]): 6.25 µg/mL (≈ 2.68 µM); MIC (Pseudomonas aeruginosa [30]): 25 µg/mL (≈ 10.7 µM); MIC (Proteus mirabilis): > 100 µg/mL; MIC (Staphylococcus aureus [31]): 6.25 µg/mL (≈ 2.68 µM); MIC (Klebsiella pneumoniae): 12.5 µg/mL (≈ 5.37 µM); MIC (Staphylococcus aureus [32]): 25 µg/mL (≈ 10.7 µM); MIC (Enterobacter cloacae [33]): < 0.39 µg/mL; MIC (Pseudomonas aeruginosa [34]): 12.5 µg/mL (≈ 5.37 µM)
CC(C)C[C@H](NC(=O)[C@H](CCCCN)NC(=O)[C@H](CCCCN)NC(=O)[C@H](Cc1c[nH]c2ccccc12)NC(=O)[C@@H](N)CCCCN)C(=O)N[C@@H](C)C(=O)N[C@@H](CCCCN)C(=O)N[C@@H](CCCCN)C(=O)N[C@@H](Cc1c[nH]c2ccccc12)C(=O)O (H-KWKKLAKKW-OH) | 25 µg/mL (≈ 20.6 µM) | 25 µg/mL (≈ 20.6 µM) | 12.5 µg/mL (≈ 10.3 µM) | – | – | 0% | 0% | – | – | – | – | – | – | – | – | – | – | – | 0% | 0% | –
